pEC50: −log10 of the molar value.
What was measured:
[1] = biological target: Sphingosine 1-phosphate receptor 1 (Homo sapiens, UniProt P21453); test: Agonist activity at human S1P1 receptor by [S35]GTPgammaS binding assay; assay type: functional
Procedure, shortened: (§1)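 GTPγS binding at human S1P1 and S1P3 receptors. EC50 is the mean of two experimental determinations.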

[2] = biological target: Sphingosine 1-phosphate receptor 3 (Homo sapiens, UniProt Q99500); test: Agonist activity at human S1P3 receptor by [S35]GTPgammaS binding assay; assay type: functional; procedure, shortened: as §1
Rattus norvegicus [3] = test: Immunosuppressive activity in LEW rat transplanted with spleen cells of WKAH rat assessed as inhibition of enlargement of draining popliteal lymph node at 1 mg/kg, po qd for 4 days; assay type: functional; conditions: 96 h
Procedure, shortened: (§2)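 Spleen cells from WKAH rats were injected into the footpads of LEW rats to induce draining popliteal lymph node enlargement. Dosing was oral, once daily for four days from the day of cell injection (day 0). Lymph node weight was measured on day 4. Values are the mean of five rats; ID50 is derived from at least three doses.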

Rattus norvegicus [4] = test: Immunosuppressive activity in po dosed LEW rat transplanted with spleen cells of WKAH rat assessed as inhibition of enlargement of draining popliteal lymph node administered qd for 4 days; assay type: functional; conditions: 96 h, read-out: ID50 (the source's name); procedure, shortened: as §2
[5] = Clearance in cynomolgus monkey at 0.5 mg/kg, iv; assay type: ADME, organism-based, Macaca fascicularis; design: dose 0.5 mg/kg, route intravenous; conditions: in vivo
Procedure, shortened: (§3)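 Single iv administration to Lewis rats at 1.0 mg/kg (n = 2) or cynomolgus monkeys at 0.5 mg/kg (n = 2), with clearance and volume of distribution derived.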

[6] = Volume of distribution in cynomolgus monkey at 0.5 mg/kg, iv; assay type: ADME, organism-based, Macaca fascicularis; design: dose 0.5 mg/kg, route intravenous; conditions: in vivo; procedure, shortened: as §3
[7] = Cmax in cynomolgus monkey at 0.5 mg/kg, po; assay type: ADME, organism-based, Macaca fascicularis; design: dose 0.5 mg/kg, route oral; conditions: in vivo
Procedure, shortened: (§4)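 Single oral dose in Lewis rats (n = 4) or cynomolgus monkeys (n = 2), with plasma parameters derived. Bioavailability was calculated against iv dosing at 1.0 mg/kg in rats (n = 2) and 0.5 mg/kg in monkeys (n = 2).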

[8] = Tmax in cynomolgus monkey at 0.5 mg/kg, po; assay type: ADME, organism-based, Macaca fascicularis; design: dose 0.5 mg/kg, route oral; conditions: in vivo; procedure, shortened: as §4
[9] = Half life in cynomolgus monkey at 0.5 mg/kg, po; assay type: ADME, organism-based, Macaca fascicularis; design: dose 0.5 mg/kg, route oral; conditions: in vivo; procedure, shortened: as §4
[10] = AUC (0 to infinity) in cynomolgus monkey at 0.5 mg/kg, po; assay type: ADME, organism-based, Macaca fascicularis; design: time infinity, dose 0.5 mg/kg, route oral; conditions: plasma; procedure, shortened: as §4
[11] = Oral bioavailability in cynomolgus monkey at 0.5 mg/kg; assay type: ADME, organism-based, Macaca fascicularis; conditions: in vivo; procedure, shortened: as §4
[12] = Stability of the compound in presence of enterobacteria from rat cecal contents under anaerobic condition at 3 to 30 uM after 24 hrs; assay type: ADME
Procedure, shortened: (§5)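 Compound solutions at 3.0 and 30 µM were exposed to anaerobic enterobacterial culture fluid from rat cecal contents or monkey feces, grown in prereduced PYF broth, with broth alone as control. Percent compound remaining was traced at 24 and 48 h.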

[13] = Stability of the compound in presence of enterobacteria from monkey feces contents under anaerobic condition at 3 to 30 uM after 24 hrs; assay type: ADME, tissue-based; procedure, shortened: as §5
[14] = Stability of the compound in presence of enterobacteria from rat cecal contents under anaerobic condition at 3 to 30 uM after 48 hrs; assay type: ADME; procedure, shortened: as §5
[15] = Stability of the compound in presence of enterobacteria from monkey feces contents under anaerobic condition at 3 to 30 uM after 48 hrs; assay type: ADME, tissue-based; procedure, shortened: as §5
Rattus norvegicus [16] = test: Drug metabolism in po dosed rat plasma assessed as formation of 4-phenoxy benzoic acid; assay type: ADME, organism-based; conditions: in vivo
[17] = Cmax in Lewis rat at 3 mg/kg, po; assay type: ADME, organism-based; design: dose 3 mg/kg, route oral; conditions: in vivo; procedure, shortened: as §4
[18] = Tmax in Lewis rat at 3 mg/kg, po; assay type: ADME, organism-based; design: dose 3 mg/kg, route oral; conditions: in vivo; procedure, shortened: as §4
[19] = Half life in Lewis rat at 3 mg/kg, po; assay type: ADME, organism-based; design: dose 3 mg/kg, route oral; conditions: in vivo; procedure, shortened: as §4
[20] = AUC (0 to infinity) in Lewis rat at 3 mg/kg, po; assay type: ADME, organism-based; design: dose 3 mg/kg, route oral, time infinity; conditions: plasma; procedure, shortened: as §4
[21] = Oral bioavailability in Lewis rat at 3 mg/kg; assay type: ADME, organism-based; conditions: in vivo; procedure, shortened: as §4
[22] = Clearance in Lewis rat at 1 mg/kg, iv; assay type: ADME, organism-based; design: dose 1 mg/kg, route intravenous; conditions: in vivo; procedure, shortened: as §3
[23] = Volume of distribution in Lewis rat at 1 mg/kg, iv; assay type: ADME, organism-based; design: dose 1 mg/kg, route intravenous; conditions: in vivo; procedure, shortened: as §3
[24] = Cmax in cynomolgus monkey at 1 mg/kg, po; assay type: ADME, organism-based, Macaca fascicularis; design: dose 1 mg/kg, route oral; conditions: in vivo; procedure, shortened: as §4
[25] = Tmax in cynomolgus monkey at 1 mg/kg, po; assay type: ADME, organism-based, Macaca fascicularis; design: dose 1 mg/kg, route oral; conditions: in vivo; procedure, shortened: as §4
[26] = Half life in cynomolgus monkey at 1 mg/kg, po; assay type: ADME, organism-based, Macaca fascicularis; design: dose 1 mg/kg, route oral; conditions: in vivo; procedure, shortened: as §4
[27] = AUC (0 to infinity) in cynomolgus monkey at 1 mg/kg, po; assay type: ADME, organism-based, Macaca fascicularis; design: time infinity, dose 1 mg/kg, route oral; conditions: plasma; procedure, shortened: as §4
[28] = Oral bioavailability in cynomolgus monkey at 1 mg/kg; assay type: ADME, organism-based, Macaca fascicularis; conditions: in vivo; procedure, shortened: as §4

Chain of Sphingosine 1-phosphate receptor 1 (P21453 whole entry): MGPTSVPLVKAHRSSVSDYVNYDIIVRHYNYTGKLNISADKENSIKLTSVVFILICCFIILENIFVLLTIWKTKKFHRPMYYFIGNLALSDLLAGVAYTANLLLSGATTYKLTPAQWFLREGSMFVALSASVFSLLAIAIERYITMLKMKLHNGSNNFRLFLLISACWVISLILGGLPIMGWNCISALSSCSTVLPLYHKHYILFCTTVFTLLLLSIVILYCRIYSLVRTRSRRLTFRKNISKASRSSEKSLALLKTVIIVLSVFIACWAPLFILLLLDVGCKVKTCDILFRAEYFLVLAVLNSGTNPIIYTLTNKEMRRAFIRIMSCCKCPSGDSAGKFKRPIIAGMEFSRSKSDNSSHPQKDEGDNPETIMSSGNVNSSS
Chain of Sphingosine 1-phosphate receptor 3 (Q99500 whole entry): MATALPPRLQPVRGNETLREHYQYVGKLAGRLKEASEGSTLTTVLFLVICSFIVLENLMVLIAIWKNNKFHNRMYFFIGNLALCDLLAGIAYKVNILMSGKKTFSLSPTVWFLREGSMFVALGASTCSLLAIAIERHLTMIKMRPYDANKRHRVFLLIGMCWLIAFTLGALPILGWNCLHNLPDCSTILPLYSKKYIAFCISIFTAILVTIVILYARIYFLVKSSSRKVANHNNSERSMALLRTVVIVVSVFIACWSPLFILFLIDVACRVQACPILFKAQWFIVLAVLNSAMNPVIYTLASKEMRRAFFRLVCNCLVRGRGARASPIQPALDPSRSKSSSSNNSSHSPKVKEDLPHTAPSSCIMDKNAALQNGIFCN

| Structure (SMILES) | pEC50 [1] | pEC50 [2] | inhibition in vivo at 1 mg/kg (Rattus norvegicus [3]) | ED50 (Rattus norvegicus [4]) | also measured |
| --- | --- | --- | --- | --- | --- |
| CCc1cc(CN2CC(C(=O)O)C2)sc1-c1cnc(-c2ccc(Oc3ccccc3)cc2)o1 | 6.52 | < 4.70 | – | – | – |
| CCCc1cc(-c2cnc(-c3sc(CN4CC(C(=O)O)C4)cc3CC)s2)ccc1OC(C)C | 8.96 | 6.40 | 73% | – | – |
| CCc1cc(CN2CC(C(=O)O)C2)sc1-c1ncc(-c2ccc(OC(C)C)cc2)s1 | 8.00 | < 4.70 | 52% | – | – |
| CCc1cc(-c2cnc(-c3ccc(CN4CC(C(=O)O)C4)nc3CC)s2)ccc1OC(C)C | 8.40 | < 4.70 | – | 0.49 mg/kg | clearance [5]: 1.75 mL/min/kg; Vd [6]: 1.46 L/kg; Cmax [7]: 150 ng/mL; Tmax [8]: 5 h; half-life [9]: 16.7 h; AUC(0-inf) [10]: 3730 ng·h/mL; bioavailability [11]: 75.4% |
| CCc1nc(CN2CC(C(=O)O)C2)ccc1-c1cnc(-c2ccc(OC(C)C)c(C)c2)s1 | 8.55 | < 4.70 | 17% | – | – |
| CCc1nc(CN2CC(C(=O)O)C2)ccc1-c1ncc(-c2ccc(OC(C)C)c(C)c2)s1 | 8.26 | < 4.70 | 39% | – | – |
| CCc1cc(CN2CC(C(=O)O)C2)sc1-c1ncc(-c2ccc(O[C@@H](C)CC)c(C)c2)s1 | 8.22 | < 4.70 | – | 0.32 mg/kg | – |
| CCc1cc(CN2CC(C(=O)O)C2)sc1-c1ncc(-c2ccc(O[C@H](C)CC)c(C)c2)s1 | 8.10 | < 4.70 | 27% | – | – |
| CCc1cc(CN2CC(C(=O)O)C2)sc1-c1noc(-c2ccc(Oc3ccccc3)cc2)n1 | – | < 4.70 | – | 0.41 mg/kg | Stability [12]: Unstable; Stability [13]: Unstable; Stability [14]: Unstable; Stability [15]: Unstable; Drug metabolism (Rattus norvegicus [16]): Active |
| CCc1cc(CN2CC(C(=O)O)C2)sc1-c1ncc(-c2ccc(OC(C)C)c(C)c2)s1 | 8.47 | < 4.70 | – | 0.07 mg/kg | Cmax [17]: 340 ng/mL; Tmax [18]: 5 h; half-life [19]: 11.5 h; AUC(0-inf) [20]: 5140 ng·h/mL; bioavailability [21]: 70.6%; clearance [22]: 6.72 mL/min/kg; Vd [23]: 5.37 L/kg; Cmax [24]: 630 ng/mL; Tmax [25]: 4 h; half-life [26]: 7.2 h; AUC(0-inf) [27]: 8690 ng·h/mL; bioavailability [28]: > 90%; clearance [5]: 2 mL/min/kg; Vd [6]: 0.89 L/kg; Stability [12]: Stable; Stability [13]: Stable; Stability [14]: Stable; Stability [15]: Stable |
| CCc1cc(CN2CC(C(=O)O)C2)sc1-c1ncc(-c2ccc(OC(C)C)c(Cl)c2)s1 | 8.49 | < 4.70 | 54% | – | – |
| CCc1cc(CN2CC(C(=O)O)C2)sc1-c1cc(-c2ccc(Oc3ccccc3)cc2)on1 | 7.66 | < 4.70 | 2% | – | – |
| CCc1cc(CN2CC(C(=O)O)C2)sc1-c1ncc(-c2ccc(OC(C)C)c(F)c2)s1 | 8.24 | < 4.70 | – | 0.48 mg/kg | – |

From ChEMBL document CHEMBL2021897, “Synthesis and SAR of 1,3-thiazolyl thiophene and pyridine derivatives as potent, orally active and S1P₃-sparing S1P₁ agonists” (Bioorg Med Chem Lett, 2012)
